# Bioassay records deposited in PubChem by several laboratories.
# Yeast lifespan up: yeast lifespan extension. S. cerevisiae growth with nicotinamide, OD615; deaD strain in restrictive glucose medium. inhibition of the nicotinamide effect, % at 10 µM. hit rate 0.68% among 130,000;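 active = inhibition above a set limit, placed 3 SD over the median of all compounds, cut at about 26% in these data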;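 note: 0% = nicotinamide-treated wells and 100% = cells grown without nicotinamide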
#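 Assay system: DeaD-strain S. cerevisiae. Medium: CSMM-D glucose medium, restrictive. Reagent: nicotinamide, 1.5 mM, co-present with compound. Compound: 10 µM single point, 0.25% DMSO. Schedule: culture preincubation 4 h, compound exposure 48 h, both 30 °C. Detection: absorbance at 615 nm.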
# Insulin prom inh: TRM-6 insulin promoter activity inhibition; AID 1273; hit rate 0.9% among 130,000; TRM-6 cells, insulin promoter-eGFP reporter, imaging; reporter expression induced with tamoxifen; inhibition, % at 2 µM;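 active = inhibition above the mean plus 3 SD, with well images judged a real hit on visual review, cut at about 60% in these data, passing the limit was not always enough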
# Efa HMGR inh: E. faecalis class II HMG-CoA reductase inhibition. purified E. faecalis HMGR, NADPH absorbance 340 nm kinetic. inhibition, % at 10 µM. hit rate 0.41% among 190,000. AID 1066;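 active = inhibition above a set limit, the median over all tested compounds plus 3 SD, cut at about 9.5% in these data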;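 note: enzyme runs in reverse so mevalonate oxidation gives rising NADPH absorbance; 0% = complete reaction with DMSO and 100% = background rate lacking mevalonate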
# RAM inhibit: blocks the yeast RAM network. S. cerevisiae dse1pr::URA3 reporter, 5-FOA growth OD615, 2 d; analog-sensitive cbk1-as2 kinase mutant strain. inhibition, % at 50 µM. hit rate 1.8% among 190,000;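 active = inhibition above a set limit, 3 SD over mean compound inhibition, cut at about 8.4% in these data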;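 note: 0% = DMSO-only wells with no growth and 100% = 10 µM 1-NA-PP1 full growth; inhibition rescues growth on 5-FOA so higher OD means more RAM inhibition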
# BB579 growth dn: reduces growth of yeast BB579 in restrictive medium; hit rate 0.51% among 140,000; AID 804; inhibition, % at 10 µM; S. cerevisiae BB579 growth, OD615, 48 h;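 active = inhibition above a set limit, 3 SD over the mean compound inhibition, cut at about 44% in these data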
#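 test system = yeast BB579 (DeaD) | buffer or medium = restrictive CSMM-D medium | doses = single compound dose of 10 µM, 0.25% DMSO final | times = 4 h preincubation and 48 h exposure at 30 °C | technique = culture absorbance at 615 nm | benchmarks = amphotericin B 10 µg/mL, positive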
# * = called active by the depositor; / = no result given. Shown are actives, neighbours in structure and some others; about 3.7% of the full set was active somewhere.
SMILES,Yeast lifespan up,Insulin prom inh,Efa HMGR inh,RAM inhibit,BB579 growth dn
CN(C)NC(=O)C(NC(=O)c1ccccc1)C12CC3CC(CC(C3)C1)C2 (stereo not given),/,-46.7,-3.8,1.5,/
O=C(O)c1cc2c(s1)-c1ccccc1CC2,-6.9,-21.6,-1.2,-0.1,45.5*
C/C(=N/O)c1ccc(Oc2cnccn2)cc1,/,/,-8.3,1.2,/
Cc1cccc(OCCCOc2cccc3cccnc23)c1C,-28.0,/,-11.1,0.1,72.8*
Cc1c(NC(=O)CN2C(=O)NC3(CCC(C)CC3)C2=O)c(=O)n(-c2ccccc2)n1C (stereo not given),/,-30.8,-4.6,1.1,/
Cc1ccc(C(=O)N2CCN(S(=O)(=O)c3ccc(C)c([N+](=O)[O-])c3)C2)cc1,/,/,-4.8,0.4,/
CCOC(=O)C1(C)NC(c2ccccc2F)C2C(=O)N(CC)C(=O)C21 (stereo not given),/,/,-0.1,0.8,/
CC(C)CSC1=NSC2=NC(=O)/C(=C\c3ccccc3)C(=N)N12,/,0.0,-2.4,6.3,/
CCOC(=O)c1cnc2c(C)cccc2c1NCc1ccco1,-11.2,67.9*,-3.1,0.1,-51.4
COc1ccc(OCCn2c(C)c(/C=N/n3cnnc3)c3ccccc32)cc1,-5.4,14.3,-0.8,10.0*,-25.3
Clc1ccc(CO/N=C/c2c(-c3ccccc3)nc3n2CCS3)c(Cl)c1,2.4,-67.9,4.3,11.2*,-53.2
COc1ccc(NC(=O)Nc2ccc3oc(C)nc3c2)cc1,/,5.6,-4.3,0.5,/
CCCCn1nnc(NC(=O)c2ccc(-c3cccc(Cl)c3)o2)n1,-19.2,0.0,-5.4,8.4*,-38.5
O=C(c1ccc(COc2ccccc2[N+](=O)[O-])o1)N1CCCCCC1,-16.1,-6.7,11.6*,0.0,-61.2
CC(=O)n1cc([C@@H]2C=C(C(=O)NCc3ccccc3)O[C@H](OCCCCO)C2)c2ccccc21,/,/,-3.0,3.1,/
COc1ccccc1/C=C/C(=O)c1cc(Br)ccc1OC(=O)c1ccco1,/,-15.9,/,/,/
COc1ccc(C2CC(c3ccccc3OC(C)=O)=NN2C(=O)/C=C/c2ccccc2)cc1OC (stereo not given),2.3,59.2,-5.7,8.5*,-39.9
c1ccc(Oc2cc(-c3ccccc3)nc(-c3ccccc3)n2)cc1,2.5,-6.9,-1.7,10.0*,-24.3
COc1ccc(C(=O)Cn2c(NCCO)nc3ccccc32)cc1,/,-7.7,-2.6,2.0,/
COC(=O)c1ccccc1NC(=O)c1ccc(COc2ccc(C)c(C)c2)o1,-23.0,-31.4,-12.0,10.2*,-25.7
O=C(NCc1cccnc1)c1ccc(S(=O)(=O)N2CCCCC2)cc1,115.5*,6.2,4.2,0.0,-79.6
CCOC(=O)c1sc(NC(=O)c2cccnc2)c(C#N)c1C,28.6*,9.1,-2.4,1.4,-50.2
CN(C[C@H](Cc1ccccc1)N(CCN(CCc1ccccc1)N=O)N=O)N=O,/,/,-1.6,3.1,/
COC(=O)C(C)n1cnc2c(nnn2-c2ccc(OC)cc2)c1=O (stereo not given),-1.3,7.1,14.1*,1.0,5.5
O=S(=O)(Nc1ccc(-c2nc3ccccc3o2)cc1)c1ccccc1,-7.2,-24.2,1.2,4.9,45.7*
SMILES,Yeast lifespan up,Insulin prom inh,Efa HMGR inh,RAM inhibit,BB579 growth dn
O=C(CNC(=O)c1ccc(S(=O)(=O)N2CCCC2)cc1)N/N=C/c1ccco1,/,18.8,-0.4,1.8,/
COc1ccc(-n2nnnc2SCC(=O)c2cc3ccccc3o2)cc1,-16.5,6.5,0.6,8.5*,-42.3
COc1ccc(CCCc2nnc(SCC(=O)N/N=C\c3ccc(O)c(OC)c3)o2)cc1C,-24.1,/,-3.6,1.7,-27.5
O=C(NCc1ccco1)c1ccc(CNc2c(N3CCCCC3)c(=O)c2=O)cc1,5.7,12.2,-3.5,1.0,-19.7
CCOC(=O)CSc1nnc(CCCCCN2C(=O)c3cccc4cccc(c34)C2=O)o1,9.9,-40.7,-0.8,10.8*,-60.5
CC(C)CSC1=NSC2=NC(=O)/C(=C\c3coc4ccccc4c3=O)C(=N)N12,/,-75.0,-7.7,9.0*,/
C=CCSc1nc2sc3c(c2c(=O)n1CC=C)CCc1ccccc1-3,-0.8,/,-2.5,-0.8,0.8
O=C(COC(=O)CNS(=O)(=O)c1cccc(Br)c1)NC(=O)Nc1ccc2c(c1)OCCO2,6.9,-400.0,0.8,6.2,-35.1
CCN(C#N)c1nc(NC(C)C)nc(NC(C)C)n1,-10.3,12.3,-1.1,0.5,-23.5
CCc1ccc(/C=N/NC(=S)NCCc2ccccc2)cc1,13.8,0.0,-3.9,8.5*,-29.1
COc1n[nH]c(C(=O)Nc2nc3ccccc3s2)c1[N+](=O)[O-],/,/,0.0,4.1,/
CCc1nnc(NC(=O)CSc2nc(C3CCCCC3)nc3ccccc23)s1,6.6,33.3,-2.5,10.1*,-67.2
CC(=O)c1cccc(NC(=O)COC(=O)[C@@H](NC(=O)OCc2ccccc2)C(C)C)c1,-0.7,/,2.3,0.2,-55.4
O=C(NC(=S)NNC(=O)c1ccc(Cl)cc1Cl)c1cccnc1,44.0*,-18.5,-3.5,-0.8,-5.8
Cc1cccc2nc(-c3cccc(NC(=O)c4ccc(Cl)cc4)c3)cn12,-4.8,-12.2,-0.6,0.3,-51.8
Cc1cc2nnc(SCC(=O)N(C)C3CCS(=O)(=O)C3)n2c2ccccc12 (stereo not given),/,/,-5.0,2.7,/
Cc1ccccc1NC(=O)CC(O)(C(F)(F)F)C(F)(F)F,31.9*,53.9,1.1,0.5,-19.7
CCc1nc(N)nc(N)c1-c1ccc(Cl)cc1,8.2,9.5,15.4*,0.4,-58.4
Cc1ccnc(SCc2cc(=O)c(OC(=O)c3ccccc3)co2)n1,/,-427.8,-5.0,-0.9,/
O=C(Nc1nc(-c2ccccc2)cs1)c1ccccc1NS(=O)(=O)c1ccc(F)cc1,12.2,30.8,0.0,2.9,-19.4
Cc1c(NC(=S)Nc2ccc(Cl)cc2)c(=O)n(-c2ccccc2)n1C,/,/,-6.9,0.6,/
O=C(OCC(=O)N1CCCC1)c1cncc(Br)c1,-2.6,100.0*,-3.8,-0.2,7.3
COc1ccc(C(=O)N/N=C/c2cc3ccccc3[nH]c2=S)cc1,6.1,45.8,0.0,9.5*,-66.7
Cc1ccc(-c2cc(C(=O)O)c3cc(Br)ccc3n2)o1,-4.2,58.1,-7.0,0.5,-4.7
COc1ccc(CC(=O)NNC(=O)CSc2nnc(Cc3ccc(OC)cc3)n2-c2ccccc2)cc1,-1.9,71.4*,-8.6,0.9,-12.3
SMILES,Yeast lifespan up,Insulin prom inh,Efa HMGR inh,RAM inhibit,BB579 growth dn
CCOc1ccccc1OCCOc1ccccc1OC(C)C,-7.9,-41.7,-1.2,18.3*,12.1
COc1cc(OC)cc(C(=O)N[C@H](C(=O)Nc2nc3ccc(S(C)(=O)=O)cc3s2)C(C)C)c1,/,/,-2.8,4.8,/
O=C(COc1ccccc1)N1CCN=C1SCc1cccnc1,-15.7,/,6.7,0.8,56.1*
CCOc1ccc(CCNC(=O)C2=C(C)C(=O)OC23CCCCC3)cc1OCC,/,-66.7,-2.7,-1.1,/
Cn1cccc1/C=N/NC(=O)C12CC3CC(CC(C3)C1)C2,2.4,/,-0.3,-0.4,-12.9
N#Cc1cc2c(nc1SCc1ccc(Cl)cc1)CCCC2,/,50.0,-1.1,8.7*,-33.0
